Measurements collected from several papers.
Protocols differ between the studies behind these lines.
PDE2A: cGMP-dependent 3',5'-cyclic phosphodiesterase (PDE2A, Homo sapiens, UniProt O00408)
MMP8: Neutrophil collagenase (MMP8, Homo sapiens, UniProt P22894)
CA2: Carbonic anhydrase 2 (CA2, Homo sapiens, UniProt P00918)

SMILES	target	assay	conditions	inhibition
Cn1cc(-c2cc(F)cc(N3CCn4c(cc5c4CCCC5)C3=O)c2CO)cc(Nc2ccc(N3CCN(C4COC4)CC3)cn2)c1=O	G protein-coupled receptor kinase 3 (GRK3, Homo sapiens, UniProt P35626)	enzyme activity, inhibitor	0.1 µM	0%
O=C(Nc1cccnn1)N1CCN([C@@H]2CCOc3cc(C(F)(F)F)ccc32)CC1	PDE2A	enzyme activity, inhibitor	20 µM	3%
Cn1cc(-c2cccc(N3CCc4c(sc5c4CC(C)(C)C5)C3=O)c2CO)cc(Nc2ccncn2)c1=O	Dual specificity mitogen-activated protein kinase kinase 6 (MAP2K6, Homo sapiens, UniProt P52564)	enzyme activity, inhibitor	1 µM	11%
O=C(O)Cc1ccccc1Nc1c(Cl)cccc1Cl	Histone acetyltransferase p300 (EP300, Homo sapiens, UniProt Q09472)	enzyme activity, inhibitor, mobility shift	1.25 mM	> 50%
COc1ccc(S(=O)(=O)N(CC(=O)NO)CC(C)C)cc1	MMP8	enzyme activity, inhibitor	1 µM	91%
CN(CCN1CCC(OC(=O)Nc2ccccc2-c2ccccc2)CC1)C(=O)c1ccc(CN2CCC(C(N)=O)CC2)cc1	PDE2A	enzyme activity, inhibitor	1 µM	1%
C#Cc1n[nH]c2c(-c3cn([C@@H](C)c4ccccn4)c(=O)[nH]c3=O)cc(F)cc12	cAMP-dependent protein kinase catalytic subunit alpha (PRKACA, Homo sapiens, UniProt P17612)	enzyme activity, inhibitor	0.1 µM	5.1%
CCN(CC)CCCC[C@H](NC(=O)[C@H](CC(C)C)NC(=O)[C@H](C)NC(=O)[C@H](Cc1ccccc1)NC(=O)c1ccc(C(C)(C)C)cc1)C(=O)N[C@@H](CO)C(=O)OC	Delta-type opioid receptor (OPRD1, Homo sapiens, UniProt P41143)	ligand displacement, radioligand	10 µM	29%
N=C(N)c1ccc2cc(OC(=O)c3ccc(N=C(N)N)cc3)ccc2c1	MMP8	enzyme activity, inhibitor	10 µM	0%
c1ccc(C(NCCNC(c2ccccc2)c2ccccc2)c2ccccc2)cc1	CA2	enzyme activity, inhibitor	10 µM	-7%
COCc1c(-c2cc3cc(C)cc(OC)c3s2)c2c(N)ncnn2c1CN1CCNC(=O)C1	CA2	enzyme activity, inhibitor	10 µM	44%
Cc1ncc(C)n2nc(/C=C/c3nc(N4CCCC4)cc(N4CCOCC4)n3)nc12	PDE2A	enzyme activity, inhibitor	10 µM	38%
CC(C)=CCC[C@]1(C)C=Cc2c(O)c3c(c(CC=C(C)C)c2O1)O[C@]12C(=C[C@@H]4C[C@H]1C(C)(C)O[C@@]2(C/C=C(/C)C(=O)O)C4=O)C3=O	N-lysine methyltransferase KMT5A (KMT5A, Homo sapiens, UniProt Q9NQR1)	cell-free assay	10 µM	18%
